In ChEMBL document CHEMBL1129565, “Selective inhibitors of monoamine oxidase. 3. Structure-activity relationship of tricyclics bearing imidazoline, oxadiazole, or tetrazole groups” (J Med Chem, 1996):

Key:
[1] = biological target: T1, Amine oxidase [flavin-containing] B (Rattus norvegicus, UniProt P19643); assay: Inhibitory activity against rat brain mitochondrial Monoamine oxidase B 0.1(uM)
T1 sequence (P19643 whole entry): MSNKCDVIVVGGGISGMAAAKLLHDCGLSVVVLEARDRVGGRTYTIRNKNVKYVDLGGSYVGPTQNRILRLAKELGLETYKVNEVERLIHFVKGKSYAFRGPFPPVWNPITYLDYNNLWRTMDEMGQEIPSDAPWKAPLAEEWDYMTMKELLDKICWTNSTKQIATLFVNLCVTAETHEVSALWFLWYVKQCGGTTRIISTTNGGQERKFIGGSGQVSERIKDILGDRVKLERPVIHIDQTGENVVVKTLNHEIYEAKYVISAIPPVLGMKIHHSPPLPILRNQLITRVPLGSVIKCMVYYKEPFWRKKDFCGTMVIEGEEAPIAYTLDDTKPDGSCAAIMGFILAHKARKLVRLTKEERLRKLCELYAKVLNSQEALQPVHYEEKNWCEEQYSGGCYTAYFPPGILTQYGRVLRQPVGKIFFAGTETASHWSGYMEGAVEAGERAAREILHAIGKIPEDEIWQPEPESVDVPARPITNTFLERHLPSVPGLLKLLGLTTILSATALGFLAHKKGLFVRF
Procedure, shortened: (§1)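 Rat brain mitochondrial MAO extract preincubated with inhibitor 15 min at 37 °C in 50 mM potassium phosphate pH 7.4. [14C]phenethylamine added at 10 μM final, then 20 min incubation. Pargyline 2 mM blanks. Stopped with HCl, products extracted into ethyl acetate/toluene and counted radiometrically. Triplicates; IC50 from mean % inhibition vs log concentration.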

[2] = biological target: T2, Amine oxidase [flavin-containing] A (Rattus norvegicus, UniProt P21396); assay: Inhibitory concentration against Monoamine oxidase A
T2 sequence (P21396 whole entry): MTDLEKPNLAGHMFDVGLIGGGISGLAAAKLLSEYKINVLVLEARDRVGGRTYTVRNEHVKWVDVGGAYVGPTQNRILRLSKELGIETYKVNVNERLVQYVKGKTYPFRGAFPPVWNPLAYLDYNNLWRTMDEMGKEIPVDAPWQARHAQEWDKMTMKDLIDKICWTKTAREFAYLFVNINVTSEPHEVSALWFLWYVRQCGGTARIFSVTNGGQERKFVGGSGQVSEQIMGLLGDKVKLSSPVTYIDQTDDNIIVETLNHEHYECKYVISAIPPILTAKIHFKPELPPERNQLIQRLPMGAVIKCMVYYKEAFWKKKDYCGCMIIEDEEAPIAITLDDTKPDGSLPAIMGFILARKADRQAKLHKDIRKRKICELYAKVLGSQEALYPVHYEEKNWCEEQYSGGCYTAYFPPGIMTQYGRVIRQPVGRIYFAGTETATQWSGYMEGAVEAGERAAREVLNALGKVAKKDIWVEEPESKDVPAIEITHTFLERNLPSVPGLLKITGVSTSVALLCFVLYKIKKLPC
Procedure, shortened: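 Rat brain mitochondrial MAO extract was preincubated ± inhibitor 15 min at 37 °C in 50 mM potassium phosphate (pH 7.4), then given [3H]serotonin at 0.2 μM final for 20 min. Blanks contained 2 mM pargyline. Products went into ethyl acetate/toluene for scintillation counting. Triplicates per concentration; IC50 extrapolated from mean % inhibition vs log concentration plots.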

[3] = biological target: T1, Amine oxidase [flavin-containing] B; assay: Inhibitory activity against Monoamine oxidase B at 1 uM; procedure, shortened: as §1
[4] = biological target: T1, Amine oxidase [flavin-containing] B; assay: Inhibitory activity against rat brain mitochondrial Monoamine oxidase B at 3 uM; procedure, shortened: as §1
[5] = biological target: T2, Amine oxidase [flavin-containing] A; assay: Inhibitory concentration against rat brain mitochondrial Monoamine oxidase A at 3 uM
Procedure, shortened: (§2)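 Rat brain mitochondrial MAO extract preincubated with inhibitor 15 min at 37 °C in 50 mM potassium phosphate pH 7.4. [3H]serotonin added at 0.2 μM final, then 20 min incubation. Pargyline 2 mM blanks. Stopped with HCl, products extracted into ethyl acetate/toluene and counted radiometrically. Triplicates; IC50 from mean % inhibition vs log concentration.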

[6] = biological target: T2, Amine oxidase [flavin-containing] A; assay: Inhibitory concentration against rat brain mitochondrial monoamine oxidase A; procedure, shortened: as §2
[7] = biological target: T1, Amine oxidase [flavin-containing] B; assay: Inhibitory activity against rat brain mitochondrial Monoamine oxidase B at 50 uM; procedure, shortened: as §1
[8] = biological target: T2, Amine oxidase [flavin-containing] A; assay: Inhibition of the enzyme Monoamine oxidase A which was not completely reverserved after 24 hr of dialysis
Procedure, shortened: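 Reversibility: MAO extract preincubated with or without inhibitor 15 min at 37 °C, in duplicate, then dialysed 24 h at 4 °C with shaking against 0.1 M potassium phosphate pH 7.4, 5% sucrose, 1 mM dithiothreitol, buffer changed ca. 3 and 19 h. Undialysed portions held at 4 °C; both assayed together for MAO activity.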

[9] = biological target: T1, Amine oxidase [flavin-containing] B; assay: Inhibitory activity against rat brain mitochondrial Monoamine oxidase B at 0.003 uM; procedure, shortened: as §1
[10] = biological target: T2, Amine oxidase [flavin-containing] A; assay: Ex vivo value for inhibition of MAO A of rats sacrificed 2 hr after po administration; type: organism-based
Procedure, shortened: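 Rats dosed orally, killed 2 h later; brain MAO A inhibition then measured ex vivo.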

[11] = biological target: T2, Amine oxidase [flavin-containing] A; assay: Inhibition of the enzyme MAO A which was not completely reverserved after 24 hr of dialysis after po administration to rat (brain); type: organism-based; conditions: in vivo
[12] = biological target: T1, Amine oxidase [flavin-containing] B; assay: Inhibitory activity against rat brain mitochondrial Monoamine oxidase B at 10 uM; procedure, shortened: as §1
[13] = biological target: T2, Amine oxidase [flavin-containing] A; assay: Inhibitory concentration against rat brain mitochondrial Monoamine oxidase A at <1 uM; procedure, shortened: as §2
[14] = biological target: T1, Amine oxidase [flavin-containing] B; assay: Inhibitory activity against rat brain mitochondrial Monoamine oxidase B at < 1 uM; procedure, shortened: as §1
[15] = biological target: T1, Amine oxidase [flavin-containing] B; assay: Inhibitory activity against rat brain mitochondrial Monoamine oxidase B at 0.2 uM; procedure, shortened: as §1
[16] = biological target: T2, Amine oxidase [flavin-containing] A; assay: Inhibitory concentration against rat brain mitochondrial Monoamine oxidase A at <5 uM; procedure, shortened: as §2
[17] = biological target: T1, Amine oxidase [flavin-containing] B; assay: Inhibitory activity against rat brain mitochondrial Monoamine oxidase B; procedure, shortened: as §1
[18] = biological target: T1, Amine oxidase [flavin-containing] B; assay: Inhibitory activity against rat brain mitochondrial Monoamine oxidase B at 0.0 uM; procedure, shortened: as §1
[19] = biological target: T2, Amine oxidase [flavin-containing] A; assay: Inhibitory concentration against rat brain mitochondrial Monoamine oxidase A at 0.1 uM; procedure, shortened: as §2
[20] = biological target: T1, Amine oxidase [flavin-containing] B; assay: Inhibitory activity against rat brain mitochondrial Monoamine oxidase B at 0.1 uM; procedure, shortened: as §1
[21] = biological target: T2, Amine oxidase [flavin-containing] A; assay: Inhibitory activity against Monoamine oxidase A at 1 uM; procedure, shortened: as §2
[22] = biological target: T2, Amine oxidase [flavin-containing] A; assay: Inhibition of the enzyme Monoamine oxidase A which was not completely reverserved after 24 hr of dialysis after po administration to rat (brain); type: organism-based; conditions: in vivo
[23] = biological target: T1, Amine oxidase [flavin-containing] B; assay: Inhibitory activity against rat brain mitochondrial Monoamine oxidase B;NS=not significant at 0.1 uM; procedure, shortened: as §1
[24] = biological target: T1, Amine oxidase [flavin-containing] B; assay: Inhibitory activity against rat brain mitochondrial Monoamine oxidase B at 0.03 uM; procedure, shortened: as §1
[25] = biological target: T1, Amine oxidase [flavin-containing] B; assay: Inhibitory activity against rat brain mitochondrial Monoamine oxidase B at 0.3 uM; procedure, shortened: as §1
[26] = biological target: T2, Amine oxidase [flavin-containing] A; assay: Inhibitory activity against rat brain mitochondrial Monoamine oxidase A (Expt 2)
[27] = biological target: T2, Amine oxidase [flavin-containing] A; assay: Inhibitory concentration against rat brain mitochondrial Monoamine oxidase A (Expt 1); procedure, shortened: as §2
[28] = biological target: T2, Amine oxidase [flavin-containing] A; assay: Inhibition of the enzyme Monoamine oxidase A which was not completely reverserved after 24 hr of dialysis after 20 mg/kg po administration; type: organism-based; design: dose 20 mg/kg, route oral; conditions: in vivo
[29] = biological target: T1, Amine oxidase [flavin-containing] B; assay: Inhibitory activity against Monoamine oxidase B; NS=not significant at 0.001 uM
Procedure, shortened: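 Rat brain mitochondrial MAO extract preincubated with or without inhibitor 15 min at 37 °C in 50 mM potassium phosphate, pH 7.4. [14C]phenethylamine was then added to 10 μM final and incubated 20 min. Blanks contained 2 mM pargyline. Products were extracted into ethyl acetate/toluene and counted by scintillation. Triplicates at each inhibitor concentration; mean percent inhibition.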

[30] = biological target: T1, Amine oxidase [flavin-containing] B; assay: Inhibitory activity against rat brain mitochondrial Monoamine oxidase B; NS=not significant at 1 uM; procedure, shortened: as §1
[31] = biological target: T1, Amine oxidase [flavin-containing] B; assay: Inhibitory activity against rat brain mitochondrial Monoamine oxidase B; NS=not significant at 0.001 uM; procedure, shortened: as §1
[32] = biological target: T2, Amine oxidase [flavin-containing] A; assay: Inhibitory concentration against rat brain mitochondrial Monoamine oxidase A at 0.5 uM; procedure, shortened: as §2
[33] = biological target: T2, Amine oxidase [flavin-containing] A; assay: Inhibition of the enzyme Monoamine oxidase A which was not completely reverserved after 24 hr of dialysis after 25 mg/kg po administration *; type: organism-based; design: dose 25 mg/kg, route oral; conditions: in vivo
[34] = biological target: T1, Amine oxidase [flavin-containing] B; assay: Inhibitory activity against rat brain mitochondrial Monoamine oxidase B; NS=not significant ta 1 uM; procedure, shortened: as §1
[35] = biological target: T1, Amine oxidase [flavin-containing] B; assay: Inhibitory activity against rat brain mitochondrial Monoamine oxidase B;NS=not significant at 1 uM; procedure, shortened: as §1
[36] = biological target: T1, Amine oxidase [flavin-containing] B; assay: Inhibitory activity against rat brain mitochondrial Monoamine oxidase B at 0.5 uM; procedure, shortened: as §1

O=S1(=O)c2cc(C3=NCCN3)ccc2Oc2ccc(C3=NCCN3)cc21
% inhibition [1]: 5%

c1ccc2c(c1)Sc1ccc(C3=NCCN3)cc1S2
IC50 [2]: 300 nM
inhibition at 1 µM [3]: 31%

c1ccc2c(c1)[nH]c1cc(C3=NCCN3)ccc12
inhibition at 3 µM [4]: 38%
inhibition at 3 µM [5]: 33%

Cn1nnc(-c2ccc3c(c2)S(=O)(=O)c2ccccc2O3)n1
IC50 [6]: 2 nM
inhibition at 50 µM [7]: 10%

CCCOc1ccc2c(c1)C(=O)c1ccc(-c3nnn(C)n3)cc1S2(=O)=O
IC50 [6]: 2 nM
Reversible [8]: 0%
inhibition at 0.003 µM [9]: -13%

CCc1ccc2c(c1)C(=O)c1ccc(C3=NCCN3)cc1S2(=O)=O
Ki [10]: 4 nM
IC50 [6]: 10 nM
Reversible [11]: 11%
inhibition at 10 µM [12]: 27%

CCOc1ccc2oc3cc(-c4nnn(CC)n4)ccc3c(=O)c2c1
Inhibition [13]: 6%
Inhibition [14]: 32%

O=C1c2cc(Cl)ccc2S(=O)(=O)c2cc(C3=NCCN3)ccc21
IC50 [6]: 70 nM
Reversible [11]: 60%
inhibition at 0.2 µM [15]: 3%

O=C1c2ccccc2S(=O)(=O)c2cc(-c3ncc[nH]3)ccc21
Inhibition [16]: 44%
Inhibition [17]: 10%

CCCNc1ccc2c(c1)C(=O)c1ccc(C3=NCCN3)cc1S2(=O)=O
IC50 [6]: 20 nM
Reversible [8]: 0%
Inhibition [18]: 4%

CCCOc1ccc2c(c1)C(=O)c1ccc(C3=NCCN3C(C)=O)cc1S2(=O)=O
inhibition at 0.1 µM [19]: 16%
inhibition at 0.1 µM [20]: 20%

c1ccc2c(c1)cc(C1=NCCN1)c1ccccc12
inhibition at 1 µM [21]: 30%

O=c1c2ccc(-c3nnn(CCO)n3)cc2oc2ccc(OCCO)cc12
Inhibition [13]: 29%
Inhibition [14]: 18%

CCN(C)c1ccc2c(c1)C(=O)c1ccc(C3=NCCN3)cc1S2(=O)=O
IC50 [6]: 40 nM
Reversible [22]: 20%
IC50 [23]: Not Active

CN(C)c1ccc2c(c1)C(=O)c1ccc(C3=NCCN3)cc1S2(=O)=O
IC50 [6]: 20 nM
Reversible [8]: 21%
inhibition at 0.03 µM [24]: 8%

Cn1nnnc1-c1ccc2c(c1)S(=O)(=O)c1ccccc1C2=O
inhibition at 0.1 µM [19]: 53%
inhibition at 0.1 µM [20]: 1%

O=C1c2ccccc2S(=O)(=O)c2cc(C3=NCCN3)ccc21
Ki [10]: 80 nM
IC50 [6]: 300 nM
Reversible [11]: 100%
inhibition at 0.3 µM [25]: 3%

CCCOc1ccc2c(c1)C(=O)c1ccc(C3=NCCN3)cc1S2(=O)=O
IC50 [26]: 9 nM
IC50 [27]: 40 nM
Reversible [8]: 2%
IC50 [23]: Not Active

Cc1nnc(-c2ccc3c(c2)OOc2ccccc2C3=O)o1
IC50 [2]: 2 nM
Reversible [28]: 12%
Inhibition [29]: Not Active

CC(C)(C)c1ccc2c(c1)C(=O)c1ccc(C3=NCCN3)cc1S2(=O)=O
IC50 [6]: 800 nM
Reversible [8]: 56%
IC50 [30]: Not Active

Cc1ccc2c(c1)C(=O)c1ccc(-c3nnc(C)o3)cc1S2(=O)=O
IC50 [6]: 2 nM
Reversible [8]: 10%
IC50 [31]: Not Active

CC(=O)N1CCN=C1c1ccc2c(c1)S(=O)(=O)c1ccc(F)cc1C2=O
Inhibition [13]: 4%
Inhibition [14]: -11%

O=C1c2ccccc2S(=O)(=O)c2cc(-c3nnc(C(F)(F)F)o3)ccc21
inhibition at 0.5 µM [32]: 7%
inhibition at 0.1 µM [20]: 7%

O=C1c2cc(N3CCSCC3)ccc2S(=O)(=O)c2cc(C3=NCCN3)ccc21
IC50 [6]: 20 nM
inhibition at 0.2 µM [15]: 10%

Cc1nnc(-c2ccc3c(c2)S(=O)(=O)c2ccccc2C3=O)o1
IC50 [6]: 2 nM
Reversible [33]: 33%
IC50 [34]: Not Active

O=C1c2cc(NCCO)ccc2S(=O)(=O)c2cc(C3=NCCN3)ccc21
IC50 [6]: 40 nM
IC50 [35]: Not Active

COc1nc(-c2ccc3c(c2)S(=O)(=O)c2ccccc2C3=O)no1
IC50 [6]: 80 nM
inhibition at 0.5 µM [36]: 23%

CCCc1ccc2c(c1)C(=O)c1ccc(C3=NCCN3)cc1S2(=O)=O
IC50 [6]: 40 nM
Reversible [8]: 2%
inhibition at 0.3 µM [25]: 0%
